Assay results from ChEMBL document CHEMBL1125220 (J Med Chem, 1991).

What was measured:
D(2) dopamine receptor [1] = target: T1, D(2) dopamine receptor (Rattus norvegicus, UniProt P61169); assay: Compound was tested for its binding affinity towards dopamine receptor D2 by using [3H]domperidone as radioligand
Outline: (§1)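 Rat striatal membranes from frozen tissue, washed and resuspended in 50 mM Tris-HCl with 120 mM NaCl, 5 mM KCl, 2 mM CaCl2, 1 mM MgCl2 (pH 7.4 at 37 °C). Competition binding used [3H]SCH-23390 for D1 and [3H]domperidone for D2. IC50 ± SEM from duplicate or triplicate determinations.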

[2] = target: Glutamate receptor ionotropic, NMDA 2C (Rattus norvegicus, UniProt Q00961); assay: (§2) Compound was tested for its affinity towards PCP receptor in rat brain membrane [3H]MK-801 as radioligand; assay type: cell membranes
D(1A) dopamine receptor [3] = target: T2, D(1A) dopamine receptor (Rattus norvegicus, UniProt P18901); assay: Binding affinity towards Dopamine receptor D1 in rat membranes using [3H]SCH-23390 as radioligand; assay type: cell membranes
D(2) dopamine receptor [4] = target: T1, D(2) dopamine receptor; assay: Compound was tested for its binding affinity towards Dopamine receptor D2 by using [3H]domperidone as radioligand
D(1A) dopamine receptor [5] = target: T2, D(1A) dopamine receptor; assay: Binding affinity determined in radioreceptor binding assay by using [3H]SCH-23390 radioligand against dopamine receptor D1; outline: as §1
Rattus norvegicus = species: Rattus norvegicus; assay: as §2

T2 sequence (P18901 whole entry): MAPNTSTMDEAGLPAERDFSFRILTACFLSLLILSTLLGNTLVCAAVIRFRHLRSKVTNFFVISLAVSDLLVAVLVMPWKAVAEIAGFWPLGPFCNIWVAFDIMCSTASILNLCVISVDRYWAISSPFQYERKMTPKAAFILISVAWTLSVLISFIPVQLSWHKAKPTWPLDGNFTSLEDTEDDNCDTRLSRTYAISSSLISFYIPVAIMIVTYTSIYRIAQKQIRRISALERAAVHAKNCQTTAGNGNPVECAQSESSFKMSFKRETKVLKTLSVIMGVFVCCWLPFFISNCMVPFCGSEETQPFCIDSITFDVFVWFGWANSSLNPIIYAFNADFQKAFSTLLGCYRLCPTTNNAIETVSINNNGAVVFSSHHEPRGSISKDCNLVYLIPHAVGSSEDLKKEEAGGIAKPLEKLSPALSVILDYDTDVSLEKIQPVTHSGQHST
T1 sequence (P61169 whole entry): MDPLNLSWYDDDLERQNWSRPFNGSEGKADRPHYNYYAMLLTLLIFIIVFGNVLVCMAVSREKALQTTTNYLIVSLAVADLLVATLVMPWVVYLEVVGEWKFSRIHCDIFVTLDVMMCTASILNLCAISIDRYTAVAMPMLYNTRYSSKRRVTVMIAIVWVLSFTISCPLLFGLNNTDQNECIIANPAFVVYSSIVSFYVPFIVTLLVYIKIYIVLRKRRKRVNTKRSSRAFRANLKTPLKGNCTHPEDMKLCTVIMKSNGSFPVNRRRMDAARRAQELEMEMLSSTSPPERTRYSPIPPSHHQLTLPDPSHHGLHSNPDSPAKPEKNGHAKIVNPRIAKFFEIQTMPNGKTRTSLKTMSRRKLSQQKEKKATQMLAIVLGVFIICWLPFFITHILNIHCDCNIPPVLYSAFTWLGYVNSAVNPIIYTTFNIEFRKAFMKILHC
Sequence of Glutamate receptor ionotropic, NMDA 2C (Q00961 whole entry): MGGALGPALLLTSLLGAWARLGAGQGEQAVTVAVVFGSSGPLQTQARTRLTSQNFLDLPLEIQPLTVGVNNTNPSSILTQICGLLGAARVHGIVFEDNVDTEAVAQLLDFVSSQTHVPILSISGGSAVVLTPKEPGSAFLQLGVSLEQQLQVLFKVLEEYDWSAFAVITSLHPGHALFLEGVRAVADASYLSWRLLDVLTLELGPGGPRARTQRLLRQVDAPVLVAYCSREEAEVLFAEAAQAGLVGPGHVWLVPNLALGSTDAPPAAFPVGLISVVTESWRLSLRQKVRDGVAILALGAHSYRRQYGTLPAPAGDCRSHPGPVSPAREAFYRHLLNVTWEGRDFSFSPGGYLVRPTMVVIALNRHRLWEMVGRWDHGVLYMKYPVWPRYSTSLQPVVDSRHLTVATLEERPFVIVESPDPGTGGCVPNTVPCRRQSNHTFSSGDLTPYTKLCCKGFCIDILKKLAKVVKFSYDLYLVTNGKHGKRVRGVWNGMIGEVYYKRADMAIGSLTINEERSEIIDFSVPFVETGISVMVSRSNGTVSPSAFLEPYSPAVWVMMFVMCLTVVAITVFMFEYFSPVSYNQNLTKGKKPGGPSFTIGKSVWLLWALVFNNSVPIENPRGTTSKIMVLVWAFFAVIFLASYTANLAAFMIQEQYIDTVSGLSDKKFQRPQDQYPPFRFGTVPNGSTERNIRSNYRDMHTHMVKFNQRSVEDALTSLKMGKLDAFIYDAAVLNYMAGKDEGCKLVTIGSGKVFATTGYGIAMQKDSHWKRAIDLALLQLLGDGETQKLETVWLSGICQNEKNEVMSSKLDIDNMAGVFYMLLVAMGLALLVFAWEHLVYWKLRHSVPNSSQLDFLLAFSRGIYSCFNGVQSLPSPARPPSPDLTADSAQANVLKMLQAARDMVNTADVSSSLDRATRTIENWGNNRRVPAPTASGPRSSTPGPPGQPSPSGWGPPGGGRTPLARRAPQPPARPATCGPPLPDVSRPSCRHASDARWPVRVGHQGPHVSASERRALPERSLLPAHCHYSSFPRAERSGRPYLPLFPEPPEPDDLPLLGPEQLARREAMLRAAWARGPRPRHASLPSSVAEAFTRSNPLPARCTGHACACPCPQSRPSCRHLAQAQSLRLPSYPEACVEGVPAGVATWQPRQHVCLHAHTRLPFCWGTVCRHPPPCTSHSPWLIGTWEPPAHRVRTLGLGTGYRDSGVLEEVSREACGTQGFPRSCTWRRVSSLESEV

| IC50 (D(2) dopamine receptor [1]) | IC50 (D(1A) dopamine receptor [5]) | SMILES | IC50 [2] | IC50 (D(1A) dopamine receptor [3]) | IC50 (D(2) dopamine receptor [4]) | IC50 (Rattus norvegicus) |
| --- | --- | --- | --- | --- | --- | --- |
|  |  | c1ccc(CCCN2CCC(c3ccccc3)CC2)cc1 | > 10000 nM | > 10000 nM | 335 nM |  |
| 210 nM | > 10000 nM | c1ccc(CCCCCN2CCC(c3ccccc3)CC2)cc1 | > 10000 nM |  |  |  |
|  |  | OC1(c2ccccc2)CCN(CCCc2ccccc2)CC1 |  | > 10000 nM | 1250 nM | > 10000 nM |
|  |  | c1ccc(CCCCN2CCC(c3ccccc3)CC2)cc1 |  | > 10000 nM | 165 nM | > 10000 nM |
| 45 nM |  | c1ccc(CCCCN2CCN(c3ccccc3)CC2)cc1 | > 10000 nM | 2820 nM |  |  |

| SMILES | IC50 (D(2) dopamine receptor [1]) | IC50 (D(1A) dopamine receptor [5]) | IC50 [2] | IC50 (D(1A) dopamine receptor [3]) | IC50 (D(2) dopamine receptor [4]) | IC50 (Rattus norvegicus) |
| --- | --- | --- | --- | --- | --- | --- |
| c1ccc(N2CCN(CCCc3ccc4ccccc4c3)CC2)cc1 | 160 nM |  | > 10000 nM |  |  |  |
